{
  "source": "paper PMC5035150",
  "about": "(Journal of biological inorganic chemistry : JBIC : a …, 2015)",
  "key": {"[1]": {"tested_on": "cisplatin-resistant KB CP.5 cells", "assay": "Cytotoxicity, CellTiter-Glo, monolayer", "type": "cell-based, human", "summary_of_the_method": "(§1)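 Monolayers in DMEM (4.5 g/L glucose, L-glutamine, penicillin/streptomycin, 10% FBS) at 37 °C, 5% CO2. […] Cells at 1000/well grown 24 h, then given test compound (from DMF, DMSO or 3 mM saline stock) as 1:3 serial dilutions in DMEM, DMF at most 0.25% final. After 72 h, CellTiter-Glo luminescence read, in triplicate.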"}, "[2]": {"tested_on": "phosphorylation of histone H2A.X in KB-3-1 cells", "assay": "H2AX immunohistochemical staining", "type": "cell-based, human", "settings": "24 h treatment", "summary_of_the_method": "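KB-3-1 cells (5 × 10^4 per chamber) grown 24 h, then exposed to Pt complexes (5–100 μM) for 24 h. Cells PBS-washed, fixed in 4% paraformaldehyde and blocked 1 h in PBS/5% normal horse serum/0.3% Triton X-100. Stained overnight at 4 °C with Alexa Fluor 647-conjugated anti-phospho-H2A.X (Ser139) rabbit mAb, counterstained with DAPI (2 μg/mL, 1 h), then imaged for γH2A.X foci by confocal microscopy.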"}, "[3]": {"tested_on": "KB-3-1 cells grown in Matrigel", "assay": "Cytotoxicity in three dimensional Matrigel culture, CellTiter-Glo", "type": "cell-based, human", "settings": "KB-3-1, Matrigel", "summary_of_the_method": "(§2)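 Wells coated with 5 mg/mL Matrigel and gelled 30 min at 37 °C. Cells (1000/well) seeded over it in 2.5 mg/mL Matrigel and grown 1 day (single cells) or 4 days (spheroids). Test compound added as 1:3 serial dilutions in DMEM. Viability by CellTiter-Glo with 60 min lysis, run in triplicate.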"}, "[4]": {"tested_on": "cisplatin-resistant KB CP20 cells", "assay": "Cytotoxicity, CellTiter-Glo, monolayer", "type": "cell-based, human", "settings": "for IC50: read-out: IC50 KB CP20, 72 h; for resistance of CP20 cells: relative to parent KB-3-1 cells, monolayer (Table 1 data)", "summary_of_the_method": "as §1"}, "[5]": {"tested_on": "CP.5 cells grown in Matrigel", "assay": "Cytotoxicity in three dimensional Matrigel culture, CellTiter-Glo", "type": "cell-based, human", "settings": "for IC50: CP.5, Matrigel", "summary_of_the_method": "as §2"}, "[6]": {"tested_on": "KB-3-1 human cervical carcinoma cell line", "assay": "Cytotoxicity, CellTiter-Glo, monolayer", "type": "cell-based", "summary_of_the_method": "as §1"}, "[7]": {"tested_on": "cisplatin-resistant cell lines", "settings": "cited from earlier work"}, "Distribution coefficient": {"assay": "Distribution coefficient", "settings": "[octanol]:[phosphate-buffered saline, pH 7.2], fluorescence, mean ± SD"}, "[8]": {"tested_on": "CP20 cells relative to KB-3-1 cells", "assay": "Cellular accumulation by flow cytometry", "type": "cell-based, human", "settings": "25 μM, 45 min, normalized to KB-3-1", "summary_of_the_method": "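Cells trypsinised (200,000 per tube), washed twice and resuspended in IMDM with 5% FBS containing fluorescent test compound (final 25 μM), then held 45 min at 37 °C. Cells rewashed, resuspended in PBS and kept on ice. FL-1 fluorescence read by flow cytometry (488 nm laser, 10,000 events per sample), normalised to parental KB-3-1 cells.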"}, "[9]": {"settings": "pH 7.2"}, "[10]": {"settings": "read-out: IC50 2D, CP.5, 2D culture (Table 2)"}, "[11]": {"settings": "read-out: IC50 KB CP.5, solvent DMF, 72 h"}, "[12]": {"settings": "read-out: IC50 KB CP.5, solvent Saline, 72 h"}, "[13]": {"settings": "relative to parent KB-3-1 cells, monolayer (Table 1 data)"}, "[14]": {"settings": "read-out: IC50 3D 1 Day, grown 1 day (single-cell suspension)"}, "[15]": {"settings": "read-out: IC50 3D 4 Day, grown 4 days (spheroids)"}, "[16]": {"settings": "read-out: IC50 2D, KB-3-1, 2D culture (Table 2)"}, "[17]": {"settings": "read-out: IC50 KB 3-1, solvent DMF, 72 h"}, "[18]": {"settings": "read-out: IC50 KB 3-1, solvent Saline, 72 h"}},
  "note": "Read-outs that look alike come from different tables or passages of the source.",
  "data": [
    {"compound": "N.N.[Cl][Pt][Cl]", "note": "[Cisplatin, cis-[PtCl2(NH3)2]]", "values": [
      {"measurement": "resistance of CP.5 cells", "setting": "[1]; 2D (Table 2 data), relative to KB-3-1", "result": 8.4, "unit": "fold"},
      {"measurement": "IC50", "setting": "[1]; [10]", "result": "21 ± 2.8", "unit": "µM"},
      {"measurement": "IC50", "setting": "[1]; [11]", "result": "23.9 ± 5.3", "unit": "µM"},
      {"measurement": "IC50", "setting": "[1]; [12]", "result": "25.1 ± 3.4", "unit": "µM"},
      {"measurement": "resistance of CP.5 cells", "setting": "[1]; [13]", "result": 10, "unit": "fold"},
      {"measurement": "γH2A.X foci / DNA damage response", "setting": "[2]; 5 μM", "result": "strong DNA damage response"},
      {"measurement": "IC50", "setting": "[3]; [14]", "result": "4.5 ± 0.7", "unit": "µM"},
      {"measurement": "IC50", "setting": "[3]; [15]", "result": "9.4 ± 0.7", "unit": "µM"},
      {"measurement": "IC50", "setting": "[4]; solvent DMF", "result": "125 ± 31.5", "unit": "µM"},
      {"measurement": "IC50", "setting": "[4]; solvent Saline", "result": "> 100", "unit": "µM"},
      {"measurement": "resistance of CP20 cells", "setting": "[4]", "result": 60, "unit": "fold"},
      {"measurement": "resistance of CP.5 spheroids", "setting": "[5]; 3D 4 day, relative to KB-3-1", "result": 3.4, "unit": "fold"},
      {"measurement": "IC50", "setting": "[5]; [14]", "result": "22.9 ± 4.6", "unit": "µM"},
      {"measurement": "IC50", "setting": "[5]; [15]", "result": "32.1 ± 6.9", "unit": "µM"},
      {"measurement": "IC50", "setting": "[6]; [16]", "result": "2.5 ± 0.1", "unit": "µM"},
      {"measurement": "IC50", "setting": "[6]; [17]", "result": "1.8 ± 0.1", "unit": "µM"},
      {"measurement": "IC50", "setting": "[6]; [18]", "result": "2.5 ± 0.2", "unit": "µM"},
      {"measurement": "reduction in accumulation in cisplatin-resistant cells", "setting": "[7]", "result": "50–75%"}
    ]},
    {"compound": "CC1=CC(C)=[N+]2C1=Cc1ccc(CCC(=O)NCCNC(=O)OC(C)(C)C)n1[B-]2(F)F", "note": "[BODIPY-Boc, tert-Butyl (2-(3-(5,5-Difluoro-7,9-dimethyl-5H-4λ^4,5λ^4-dipyrrolo[1,2-c:2′,1′-f][1,3,2]diazaborinin-3-yl)propanamido)ethyl)carbamate]", "values": [
      {"measurement": "IC50", "setting": "[1]; [11]", "result": "86.9 ± 4.4", "unit": "µM"},
      {"measurement": "LogD", "setting": "Distribution coefficient", "result": "2.15 ± 0.023"},
      {"measurement": "IC50", "setting": "[4]; solvent DMF", "result": "53.6 ± 2.9", "unit": "µM"},
      {"measurement": "reduction of accumulation in CP20 cells versus parent KB-3-1 cells", "setting": "[8]", "result": "unaffected"},
      {"measurement": "IC50", "setting": "[6]; [17]", "result": "86.7 ± 0.8", "unit": "µM"}
    ]},
    {"compound": "[Pt(O,O′-cdbca)(NH3)2] [[^14C]carboplatin]", "values": [
      {"measurement": "reduction in accumulation in cisplatin-resistant cells", "setting": "[7]", "result": "50–75%"}
    ]},
    {"compound": "CC1=CC(C)=[N+]2C1=Cc1ccc(CCC(=O)NCCNC(=O)C3C[NH][Pt]([Cl])([Cl])[NH]3)n1[B-]2(F)F", "note": "(stereo not drawn) [BODIPY-prop-Pt, [(2,3-Diamino-N-(2-(3-(5,5-difluoro-7,9-dimethyl-5H-4λ^4,5λ^4-dipyrrolo[1,2-c:2′,1′-f][1,3,2]diazaborinin-3-yl)propanamido)ethyl)propanamide)dichloroplatinum (II)]]", "values": [
      {"measurement": "IC50", "setting": "[1]; [11]", "result": "44.6 ± 2.7", "unit": "µM"},
      {"measurement": "resistance of CP.5 cells", "setting": "[1]; [13]", "result": 2, "unit": "fold"},
      {"measurement": "γH2A.X foci", "setting": "[2]; 50 μM", "result": "did so at 50 μM"},
      {"measurement": "IC50", "setting": "[4]; solvent DMF", "result": "192 ± 50.3", "unit": "µM"},
      {"measurement": "resistance of CP20 cells", "setting": "[4]", "result": 10, "unit": "fold"},
      {"measurement": "LogD", "setting": "[9]", "result": "0.66 ± 0.011"},
      {"measurement": "IC50", "setting": "[6]; [17]", "result": "21.5 ± 5.8", "unit": "µM"}
    ]},
    {"compound": "NCCN.[Cl][Pt][Cl]", "note": "[[PtCl2(en)]]", "values": [
      {"measurement": "IC50", "setting": "[1]; [10]", "result": "107 ± 10.9", "unit": "µM"},
      {"measurement": "IC50", "setting": "[1]; [11]", "result": "150 ± 11.8", "unit": "µM"},
      {"measurement": "IC50", "setting": "[1]; [12]", "result": "94.9 ± 8.3", "unit": "µM"},
      {"measurement": "resistance of CP.5 cells", "setting": "[1]; [13]", "result": 40, "unit": "fold"},
      {"measurement": "γH2A.X foci / DNA damage response", "setting": "[2]; 25 μM", "result": "strong DNA damage response"},
      {"measurement": "IC50", "setting": "[3]; [14]", "result": "21.4 ± 1", "unit": "µM"},
      {"measurement": "IC50", "setting": "[3]; [15]", "result": 150, "unit": "µM"},
      {"measurement": "IC50", "setting": "[4]; solvent DMF", "result": "> 500", "unit": "µM"},
      {"measurement": "IC50", "setting": "[4]; solvent Saline", "result": "> 100", "unit": "µM"},
      {"measurement": "IC50", "setting": "[5]; [14]", "result": "298 ± 21.8", "unit": "µM"},
      {"measurement": "IC50", "setting": "[5]; [15]", "result": "> 500", "unit": "µM"},
      {"measurement": "IC50", "setting": "[6]; [16]", "result": "4.1 ± 0.2", "unit": "µM"},
      {"measurement": "IC50", "setting": "[6]; [17]", "result": "1 ± 0.6", "unit": "µM"},
      {"measurement": "IC50", "setting": "[6]; [18]", "result": "2.7 ± 1.9", "unit": "µM"}
    ]}
  ]
}
